# Assay outcomes as filed in PubChem.
# Shown are actives, neighbours in structure and some others; about 1.8% of the full set was active somewhere.
# CHRM4 PAM = human M4 muscarinic receptor positive allosteric modulators, primary screen, CHO-K1 cells, Fluo-8 calcium fluorescence; AID 624126, 2012; activation, % at 3 µM; Muscarinic acetylcholine receptor M4 (Homo sapiens), P08173; 0.4% of 360,000 active; CHO-K1 hM4/Gqi5, ACh EC20; 0% = ACh EC20, 100% = maximal ACh;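 active means activation above its plate's cutoff, the mean activation of sample wells plus 3 SD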
# Target sequence (P08173 whole entry, looked up): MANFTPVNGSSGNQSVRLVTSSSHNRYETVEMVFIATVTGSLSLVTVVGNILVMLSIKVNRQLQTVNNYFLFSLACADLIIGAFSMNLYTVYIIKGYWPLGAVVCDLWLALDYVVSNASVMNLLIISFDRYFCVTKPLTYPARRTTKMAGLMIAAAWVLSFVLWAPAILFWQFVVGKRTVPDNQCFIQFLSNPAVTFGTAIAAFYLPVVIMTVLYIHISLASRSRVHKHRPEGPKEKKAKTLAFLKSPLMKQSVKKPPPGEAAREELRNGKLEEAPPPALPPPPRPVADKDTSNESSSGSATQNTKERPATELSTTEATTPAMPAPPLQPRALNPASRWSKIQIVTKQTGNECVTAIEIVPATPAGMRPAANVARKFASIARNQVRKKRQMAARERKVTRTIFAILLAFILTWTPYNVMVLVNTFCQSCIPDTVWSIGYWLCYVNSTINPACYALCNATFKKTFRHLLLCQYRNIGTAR
# M5 antag = human M5 muscarinic receptor antagonists, primary screen, CHO cells, Fluo-8 calcium fluorescence; inhibition, % at 3 µM; CHO-hM5 cells, ACh EC80; AID 624040, 2012; 0.59% of 360,000 active;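 active means inhibition above a per-plate cutoff, the mean of that plate's test compounds plus 3 SD, cut at about 27% in these data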;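 further: 0% = acetylcholine EC80 with DMSO and 100% = DMSO without agonist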
# CHRM4 agonist = human M4 muscarinic receptor agonists, primary screen, CHO-K1 cells, Fluo-8 calcium fluorescence. Muscarinic acetylcholine receptor M4 (Homo sapiens), P08173. 0.14% of 360,000 active. AID 624127, 2012. CHO-K1 hM4/Gqi5; vehicle 0%, full acetylcholine response 100%. activation, % at 3 µM;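 active means activation above the run mean over all test wells plus 3 SD, cut at about 32% in these data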;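 further: peak over basal fluorescence ratio per well then scaled between controls; 0% = DMSO wells and 100% = acetylcholine at EC100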
# CHRM5 PAM = human M5 muscarinic receptor positive allosteric modulators, primary screen, CHO-K1 cells, Fluo-8 calcium fluorescence. CHO-K1 hM5, ACh EC20 PAM; 0% = ACh EC20, 100% = ACh EC100. activation, % at 3 µM. 0.3% of 360,000 active. Muscarinic acetylcholine receptor M5 (Homo sapiens), P08912;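 active means activation above the run cutoff, the mean activation of all test compounds plus 3 SD, cut at about 18% in these data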
#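 System – CHO-K1 hM5 cells · Compound – 3 µM, single dose · Incubation – compound preincubation 140 s before EC20 acetylcholine addition · Technique – Fluo-8 calcium fluorescence · Measure – Max/basal fluorescence ratio as % of EC20–EC100 ACh window · Benchmarks – low control EC20 acetylcholine (0%), high control EC100 acetylcholine (100%) · Replication – singlicate, one well per test compound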
# CHRM5 agonist = human M5 muscarinic receptor agonists, primary screen, CHO-K1 cells, Fluo-8 calcium fluorescence | Muscarinic acetylcholine receptor M5 (Homo sapiens), P08912 | CHO-K1 hM5 cells; 0% DMSO wells, 100% maximal acetylcholine response | activation, % at 3 µM | 0.19% of 360,000 active | AID 624037, 2012;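 active means activation above the run's mean over test compounds plus 3 SD, cut at about 23% in these data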;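 further: signal is peak over basal fluorescence ratio across the kinetic read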
# M4 antag = human M4 muscarinic receptor antagonists, primary screen, CHO cells, Fluo-8 calcium fluorescence; 0.73% of 360,000 active; CHO-hM4 cells, ACh EC80; inhibition, % at 3 µM; Muscarinic acetylcholine receptor M4 (Homo sapiens), P08173;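 active means inhibition above its plate's cutoff, the mean inhibition of sample wells plus 3 SD, cut at about 27% in these data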;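 further: 0% = acetylcholine EC80 with DMSO and 100% = DMSO without agonist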
# * hit, by the source's call.
SMILES,CHRM4 PAM,M5 antag,CHRM4 agonist,CHRM5 PAM,CHRM5 agonist,M4 antag
CC(C)C(C(=O)Nc1ccccc1F)N1C(=O)c2ccccc2C1=O (stereo unspecified),4,-9,0,20*,8,1
COCC1CCCCN1C(=O)c1cc(COc2ccc3ncccc3c2)on1 (stereo unspecified),-12,39*,32*,-14,7,34*
CCN(CC)c1ccc2c(Cl)c(Br)c(=O)oc2c1,-17,70*,27,-19,28*,62*
O=C(NC(Nc1nc2ccc([N+](=O)[O-])cc2s1)(C(F)(F)F)C(F)(F)F)c1ccccc1Cl,-10,49*,7,-19,6,15
COc1ccc(CCNc2c(C)c(C)nc3ncnn23)cc1,-1,29*,13,-23,11,6
C=CCc1c(C)nc(-c2ccccc2)nc1N/N=C(\C)c1ccccc1,-9,9,-1,-6,-4,35*
O=C(Cn1nc([N+](=O)[O-])nc1Br)NC(c1ccccc1)c1ccccc1,-7,8,2,-4,-1,30*
COc1cc2sc(-c3ccccc3OC)c(-c3ccc(OCCN4CCCCC4)cc3)c2cc1OC,-1,14,12,-8,2,25
COc1ccc(OC)c(C(=O)COC(=O)c2c(OC)cccc2OC)c1,-4,-6,4,-3,-1,-1
CC(=O)Nc1ccc(C=NNc2ccc(S(=O)(=O)Nc3ccccc3C(=O)O)cc2[N+](=O)[O-])cc1,4,11,0,-8,2,-10
O=C(/C=C/c1ccccc1[N+](=O)[O-])NCc1ccncc1,15,-10,1,6,-1,-8
CN(C(=O)CS(=O)(=O)c1cn(CC(=O)N2CCCCC2)c2ccccc12)c1ccccc1,1,7,6,2,-1,-5
CCCOc1ccc(C(=O)CCC(=O)OCC(=O)N2CCN(S(=O)(=O)c3ccc(C)cc3C)CC2)cc1,-8,20,18,-27,2,23
COc1ccc(-c2c(C)c3ccc(O)cc3oc2=O)cc1,-1,-7,2,1,-1,-6
CCC(=O)c1ccc(OCC(=O)Nc2cccc(S(=O)(=O)N(C)c3ccccc3)c2)cc1,-11,34*,27,-41,1,29*
O=C(N/N=C/c1ccc(OC(=O)c2ccccc2)cc1)c1cccnc1,-9,11,11,-4,2,-3
Cc1ccc(C)c(S(=O)(=O)N2CCC(c3nc4c(nnn4Cc4ccc5c(c4)OCCO5)c(=O)[nH]3)CC2)c1,-14,12,2,-7,-5,42*
CCN(CC(=O)NCc1cccs1)C(=O)c1cccc(S(=O)(=O)N2CC(C)OC(C)C2)c1 (stereo unspecified),7,-9,3,1,-3,-19
CN1CCN(Cc2cccc(Oc3ccc(Cl)cc3)c2)CC1,-17,35*,6,-16,-6,14
CC1CCCCC1NC(=O)CN1CCC(NC(=O)C(C)(C)C)CC1 (stereo unspecified),2,-2,1,0,1,-4
C=CCNC(=O)c1c(CSc2ccc(F)cc2)noc1C(=O)NCCC,5,5,-1,-4,-1,4
COc1ccccc1CNC(=O)C1CC(c2ccccc2[N+](=O)[O-])=NO1 (stereo unspecified),14,-6,1,21*,0,-6
CC[C@@H](C)[C@@H]1CN([C@@H](C)CN2CCC[C@H]2CN2C(N)=NC[C@@H]2Cc2ccccc2)C(=N)N1CCCC1CCCC1,-15,5,0,-41,-11,65*
CCOC(=O)C(=N/O)/C(C)=N/NC(=O)C(=O)Nc1ccc(Cl)cc1,-9,27*,13,-20,4,6
Cc1ccc(C2N3CC4([N+](=O)[O-])CN2CC([N+](=O)[O-])(C3)C4(C)C)cc1 (stereo unspecified),3,15,1,-6,-1,-12
SMILES,CHRM4 PAM,M5 antag,CHRM4 agonist,CHRM5 PAM,CHRM5 agonist,M4 antag
CC1=NN(c2cccc(C(=O)O)c2)C(=O)/C1=C\C=C/c1ccccc1,24*,-2,1,2,-2,4
COC(=O)/C=C1\OCc2ccc(C)cc21,7,-18,0,19*,4,-5
CC(C)Cn1c(-c2ccccc2F)n[nH]c1=S,18,46*,1,2,-4,8
CCOc1ccc(NC(=O)Cn2nnc(-c3ccc(C(N)=O)cc3)n2)cc1S(=O)(=O)N1CCCC1,1,10,1,-6,2,6
Cc1ccc(S(=O)(=O)N2CCC(C(=O)NCCCN3CCCC3=O)CC2)cc1C,22*,-11,0,2,-4,-10
Cc1ccc(S(=O)(=O)NC(=O)C2(C)CCN2C(=O)c2cccc(F)c2)cc1 (stereo unspecified),5,5,0,0,1,-6
Cc1ccc(NC2=C/C(=N/S(=O)(=O)c3cccs3)c3ccccc3C2=O)cc1C,2,4,1,-3,1,-9
N#Cc1nc(-c2ccccc2Cl)oc1N1CCN(C(=O)c2ccco2)CC1,7,-19,0,23*,0,-7
O=[N+]([O-])c1cccc(/C=N/n2cnnc2)c1,20*,4,0,1,-1,7
COc1ccc(OC)c(-c2csc(NC(=O)Cc3ccccc3OC)n2)c1,-5,3,4,1,-6,-21
O=C(CCNC(=O)c1ccco1)NNC(=O)c1ccc(Br)cc1,23*,-4,1,5,-4,-7
CC(=O)O[C@H]1C(=O)[C@@]2(C)[C@H]([C@H](OC(=O)c3ccccc3)[C@]3(O)C[C@H](OC(=O)[C@H](O)[C@@H](NC(=O)c4ccccc4)c4ccccc4)C(C)=C1C3(C)C)[C@]1(OC(C)=O)CO[C@@H]1C[C@@H]2O,-1,2,0,-1,-1,-3
CCOc1ccc(Nc2cc(C)nc3c(C)cccc23)cc1,-4,-11,1,20*,0,-2
CCc1ccc(Nc2n[n+](-c3ccccc3)c(-c3ccc(N(CC)CC)cc3)s2)cc1,-9,36*,42*,-16,19,30*
CCN(CC)CCOC(=O)C(Cc1ccco1)Cc1cccc2ccccc12 (stereo unspecified),-15,28*,12,-27,-16,17
O=C(/C=C/c1ccc(F)cc1)NC(=S)NNC(=O)[C@H]1C[C@@H]1c1ccccc1,-9,29*,53*,-13,13,8
CCCCN1C(=N)N([C@@H](C)CN2CCC[C@H]2CN2C(N)=NC[C@@H]2Cc2ccccc2)C[C@H]1Cc1ccccc1,-15,15,1,-31,-14,40*
